Several values for one entry are separate records, joined by “and”; a condition that tells them apart may be missing. Equal entries are not always repeated.
Assays:
DBT glioma cells = assay: Competitive amino acid cell uptake assays; type: cell-based, mouse; details: 60 s, 37 °C
Outline: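 Mouse DBT glioma cells were seeded at 1 × 10⁵ cells/well and grown 48 h in 10% FBS DMEM under 5% CO₂. Cells were washed twice in 37 °C buffer, then exposed for 60 s at 37 °C, pH 7.40, to the radiotracer. Buffers were Na phosphate-buffered saline or choline-substituted Na-free buffer. Controls had 10 mM sucrose; BCH was 10 mM. Cells were washed with ice-cold buffer, lysed in 0.2% SDS/0.2 M NaOH, γ-counted, and normalized to added activity and BCA protein. Values are % of control, triplicate × two plates.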

[1] = system: BALB/c Mice with Subcutaneous Flank DBT Tumors; assay: Whole body biodistribution in mice with subcutaneous DBT gliomas; type: in vivo, mouse; details: for biodistribution, tumor uptake: subcutaneous DBT tumor
Outline: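 Male BALB/c mice carried subcutaneous flank DBT tumors (5 × 10⁵ cells) and were used at day 14. Under 1% isoflurane–oxygen, each received ~56 μCi (2.07 MBq) of ⁷⁶Br-labelled or 45 μCi (1.67 MBq) of ¹²³I-labelled test compound by tail vein in 0.9% saline. Mice were killed at 5 min, 30 min, 1, 3 and 24 h (n = 4 per time). Tissues were weighed and γ-counted with decay correction, giving % ID/g.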

[2] = system: mice with intracranial DBT gliomas; assay: Small animal PET/CT imaging in mice with intracranial DBT gliomas; type: in vivo, mouse; details: PET; for SUV tumor uptake: intracranial DBT tumor
Outline: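 Four male BALB/c mice carried intracranial DBT gliomas (1 × 10⁴ cells, right mid-cerebrum) and were imaged 14 days after implantation. Under 1% isoflurane–oxygen, each received ~55 μCi (~2.04 MBq) of ⁷⁶Br-labelled test compound by tail vein in 0.9% saline. Imaging was dynamic PET/CT for 0–60 min, then 15-min static scans at 3 and 24 h. Read-out was SUV. Tumors were confirmed afterwards by H&E on fixed brains.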

[3] = 50–60 min (summed) after injection

C[C@](N)(/C=C/[76Br])C(=O)O [[^76Br]5, (S)-amino-2-methyl-4-[^76Br]-bromo-3-(E)-butenoic acid]
uptake relative to control (DBT glioma cells; Na BCH condition (BCH 10 mM, system L inhibitor, sodium buffer)): 43 ± 8.5% | uptake compared to sodium control (DBT glioma cells; choline + BCH (sodium-free, Cho-BCH)): 25 ± 4.1% | uptake compared to the sodium control (DBT glioma cells; choline control (sodium-free, Cho-sucrose)): 46 ± 10% | uptake relative to the control (DBT glioma cells; in the presence of MeAIB (10 mM, system A inhibitor), sodium buffer): 56 ± 12% | biodistribution, blood ([1]; 5 min after i.v. injection): 5.75 ± 0.44 % ID/g | biodistribution, blood ([1]; 30 min after i.v. injection): 1.66 ± 0.16 % ID/g | biodistribution, blood ([1]; 1 h after i.v. injection): 1.22 ± 0.19 % ID/g | biodistribution, blood ([1]; 3 h after i.v. injection): 0.87 ± 0.44 % ID/g | biodistribution, blood ([1]; 24 h after i.v. injection): 0.37 ± 0.04 % ID/g | biodistribution, bone ([1]; 5 min after i.v. injection): 2.13 ± 0.43 % ID/g | biodistribution, bone ([1]; 30 min after i.v. injection): 1.95 ± 0.29 % ID/g | biodistribution, bone ([1]; 1 h after i.v. injection): 1.18 ± 0.64 % ID/g | biodistribution, bone ([1]; 3 h after i.v. injection): 0.46 ± 0.20 % ID/g | biodistribution, bone ([1]; 24 h after i.v. injection): 0.1 ± 0.04 % ID/g | biodistribution, brain ([1]; 5 min after i.v. injection): 0.54 ± 0.04 % ID/g | biodistribution, brain ([1]; 30 min after i.v. injection): 0.42 ± 0.02 % ID/g | biodistribution, brain ([1]; 1 h after i.v. injection): 0.38 ± 0.04 % ID/g | biodistribution, brain ([1]; 3 h after i.v. injection): 0.31 ± 0.06 % ID/g | biodistribution, brain ([1]; 24 h after i.v. injection): 0.09 ± 0.01 % ID/g | biodistribution, fat ([1]; 5 min after i.v. injection): 1.36 ± 0.38 % ID/g | biodistribution, fat ([1]; 30 min after i.v. injection): 0.85 ± 0.71 % ID/g | biodistribution, fat ([1]; 1 h after i.v. injection): 0.31 ± 0.20 % ID/g | biodistribution, fat ([1]; 3 h after i.v. injection): 0.17 ± 0.04 % ID/g | biodistribution, fat ([1]; 24 h after i.v. injection): 0.04 ± 0.01 % ID/g | biodistribution, heart ([1]; 5 min after i.v. injection): 2.92 ± 0.29 % ID/g | biodistribution, heart ([1]; 30 min after i.v. injection): 2.21 ± 0.18 % ID/g | biodistribution, heart ([1]; 1 h after i.v. injection): 1.67 ± 0.27 % ID/g | biodistribution, heart ([1]; 3 h after i.v. injection): 0.67 ± 0.15 % ID/g | biodistribution, heart ([1]; 24 h after i.v. injection): 0.13 ± 0.02 % ID/g | biodistribution, kidney ([1]; 5 min after i.v. injection): 47.50 ± 4.26 % ID/g | biodistribution, kidney ([1]; 30 min after i.v. injection): 8.95 ± 0.91 % ID/g | biodistribution, kidney ([1]; 1 h after i.v. injection): 5.49 ± 0.98 % ID/g | biodistribution, kidney ([1]; 3 h after i.v. injection): 1.29 ± 0.43 % ID/g | biodistribution, kidney ([1]; 24 h after i.v. injection): 0.23 ± 0.02 % ID/g | biodistribution, liver (all) ([1]; 5 min after i.v. injection): 4.57 ± 0.27 % ID/g | biodistribution, liver (all) ([1]; 30 min after i.v. injection): 1.63 ± 0.33 % ID/g | biodistribution, liver (all) ([1]; 1 h after i.v. injection): 1.03 ± 0.48 % ID/g | biodistribution, liver (all) ([1]; 3 h after i.v. injection): 0.34 ± 0.09 % ID/g | biodistribution, liver (all) ([1]; 24 h after i.v. injection): 0.1 ± 0.02 % ID/g | biodistribution, lung ([1]; 5 min after i.v. injection): 6.20 ± 0.41 % ID/g | biodistribution, lung ([1]; 30 min after i.v. injection): 1.73 ± 0.16 % ID/g | biodistribution, lung ([1]; 1 h after i.v. injection): 1.15 ± 0.22 % ID/g | biodistribution, lung ([1]; 3 h after i.v. injection): 0.54 ± 0.07 % ID/g | biodistribution, lung ([1]; 24 h after i.v. injection): 0.27 ± 0.05 % ID/g | biodistribution, muscle ([1]; 5 min after i.v. injection): 1.54 ± 0.18 % ID/g | biodistribution, muscle ([1]; 30 min after i.v. injection): 1.75 ± 0.77 % ID/g | biodistribution, muscle ([1]; 1 h after i.v. injection): 0.98 ± 0.12 % ID/g | biodistribution, muscle ([1]; 3 h after i.v. injection): 0.4 ± 0.20 % ID/g | biodistribution, muscle ([1]; 24 h after i.v. injection): 0.08 ± 0.01 % ID/g | brain uptake, fold higher than with [^123I]8 ([1]; normal brain, through 3 h after injection): 2- to 3 fold | biodistribution, pancreas ([1]; 5 min after i.v. injection): 27.0 ± 7.2 % ID/g and 27.04 ± 7.15 % ID/g | biodistribution, pancreas ([1]; 30 min after i.v. injection): 24.35 ± 4.06 % ID/g | biodistribution, pancreas ([1]; 1 h after i.v. injection): 14.31 ± 8.12 % ID/g | biodistribution, pancreas ([1]; 3 h after i.v. injection): 2.48 ± 1.17 % ID/g | biodistribution, pancreas ([1]; 24 h after i.v. injection): 0.17 ± 0.02 % ID/g | biodistribution, spleen ([1]; 5 min after i.v. injection): 8.20 ± 0.71 % ID/g | biodistribution, spleen ([1]; 30 min after i.v. injection): 4.05 ± 0.55 % ID/g | biodistribution, spleen ([1]; 1 h after i.v. injection): 2.30 ± 0.82 % ID/g | biodistribution, spleen ([1]; 3 h after i.v. injection): 0.59 ± 0.21 % ID/g | biodistribution, spleen ([1]; 24 h after i.v. injection): 0.18 ± 0.03 % ID/g | biodistribution, tumor uptake ([1]; 5 min after i.v. injection): 2.5 ± 0.64 % ID/g and 2.52 ± 0.64 % ID/g | biodistribution, tumor uptake ([1]; 30 min after i.v. injection): 3.8 ± 0.95 % ID/g and 3.79 ± 0.95 % ID/g | biodistribution, tumor uptake ([1]; 1 h after i.v. injection): 3.7 ± 0.4 % ID/g and 3.72 ± 0.43 % ID/g | biodistribution, tumor uptake ([1]; 3 h after i.v. injection): 1.65 ± 0.40 % ID/g | biodistribution, tumor uptake ([1]; 24 h after i.v. injection): 0.25 ± 0.03 % ID/g | maximal tumor uptake ([1]; subcutaneous DBT tumors, around 30 min to an hour postinjection): 3.7–3.8 % ID/g | biodistribution, thyroid ([1]; thyroid, 5 min after i.v. injection): 3.60 ± 0.69 % ID/g | thyroid uptake ([1]; thyroid, 5 min after injection): 3.6 ± 0.7 % ID/organ | biodistribution, thyroid ([1]; thyroid, 30 min after i.v. injection): 1.63 ± 0.12 % ID/g | biodistribution, thyroid ([1]; thyroid, 1 h after i.v. injection): 1.26 ± 0.18 % ID/g | biodistribution, thyroid ([1]; thyroid, 3 h after i.v. injection): 0.53 ± 0.08 % ID/g | biodistribution, thyroid ([1]; thyroid, 24 h after i.v. injection): 0.17 ± 0.06 % ID/g | tumor/brain SUV ratio [2, 3]: 1.70 ± 0.26 | tumor/brain SUV ratio ([2]; 3 h after injection): 2.67 ± 0.15 | tumor/brain SUV ratio ([2]; 24 h after injection): 3.05 ± 0.30 | SUV tumor uptake [2, 3]: 0.63 ± 0.06 | SUV tumor uptake ([2]; 3 h after injection): 0.70 ± 0.13
